Experimental findings from ChEMBL document CHEMBL1143777, “Synthesis of some bioactive 2-bromo-5-methoxy-N'-[4-(aryl)-1,3-thiazol-2-yl]benzohydrazide derivatives” (2007) are described below.

For experiment [1], the system named is Staphylococcus aureus. Nature of the experiment: Antibacterial activity against Staphylococcus aureus by disc diffusion method. In kind it is functional. (In agar diffusion tests the substance spreads into inoculated agar from a disc or well.)
The subject of experiment [2] is Talaromyces marneffei. Nature of the experiment: Antifungal activity against Penicillium marneffei by serial plate dilution method. Type of experiment: functional.
Experiment [3] concerns Trichophyton benhamiae. Briefly: Antifungal activity against Trichophyton mentagrophytes by serial plate dilution method. Type of experiment: functional, Arthroderma benhamiae.
The test system of experiment [4] is Aspergillus fumigatus. Nature of the experiment: Antifungal activity against Aspergillus fumigatus by serial plate dilution method. In kind it is functional.
Experiment [5] relates to Mus musculus. Briefly: Analgesic activity against acetic acid-induced writhing in Swiss Albino mouse assessed as protection at 50 mg/kg, po. Type of experiment: functional. The method in brief:
(§1)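 Mice were dosed with the test agent or diclofenac sodium (2.5 mg/kg). One hour later, writhing was induced by ip injection of 0.6% acetic acid in distilled water at 10 ml/kg. Writhes were counted for 15 min right after the acetic acid injection, and percentage protection was calculated.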
On the technique in general: Writhing tests count abdominal constrictions after an irritant is injected.

Experiment [6] relates to Pseudomonas aeruginosa. Nature of the experiment: Antibacterial activity against Pseudomonas aeruginosa by disc diffusion method. In kind it is functional.
Experiment [7] deals with Aspergillus flavus. Nature of the experiment: Antifungal activity against Aspergillus flavus by serial plate dilution method. Type of experiment: functional.
The subject of experiment [8] is SF-268. Nature of the experiment: Antiproliferative activity against SF268 cells assessed as growth at 100 uM after 48 hrs. The following applies: Homo sapiens, SF-268, 48 h; read-out: Activity. In kind it is functional. The essentials: (§2)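 This was the NCI primary three-cell-line, one-dose screen (lung NCI-H, breast MCF-7, CNS SF-268). Cells were inoculated on preincubated microtiter plates, and the agent was added at a single concentration. Cultures were incubated for 48 h. The endpoint was determined with sulphorhodamine B protein staining, with negative growth values indicating cell kill.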

Experiment [9] relates to Klebsiella pneumoniae. Briefly: Antibacterial activity against Klebsiella pneumoniae by disc diffusion method. Type of experiment: functional.
In experiment [10] the test system is MOLT-4. Briefly: Antiproliferative activity against MOLT4 cells after 48 hrs. Type of experiment: functional. The conditions noted are these: Homo sapiens, MOLT-4, 48 h. The essentials:
(§3)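 This was the NCI 60-cell-line panel (lung, colon, melanoma, renal, ovarian, CNS, leukemia), with compounds tested over a five-dose range.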

For experiment [11], the system named is RPMI-8226. Nature of the experiment: Antiproliferative activity against RPMI8226 cells after 48 hrs. In kind it is functional. The following applies: Homo sapiens, RPMI-8226, 48 h. The method in brief:
as §3

The subject of experiment [12] is SR. Briefly: Antiproliferative activity against SR cells after 48 hrs. In kind it is functional. The following applies: Homo sapiens. The essentials: as §3
The nature of experiment [13]: Antiproliferative activity against NCI-H cells assessed as growth at 100 uM after 48 hrs. In kind it is functional. The conditions noted are these: Homo sapiens, read-out: Activity. The method in brief: as §2
Experiment [14] has as its system MCF7. Briefly: Antiproliferative activity against MCF7 cells assessed as growth at 100 uM after 48 hrs. Type of experiment: functional. The following applies: Homo sapiens, MCF7, 48 h; read-out: Activity. The method in brief: as §2
Experiment [15] relates to Escherichia coli. Nature of the experiment: Antibacterial activity against Escherichia coli by disc diffusion method. In kind it is functional.
Experiment [16] concerns Mus musculus. Nature of the experiment: Analgesic activity against acetic acid-induced writhing in Swiss Albino mouse assessed as protection at 2.5 mg/kg, po. In kind it is functional. The essentials:
as §1

[17] abbreviates: read-out: LC50 (the source's name).

In brackets after ≈: the same amount, converted by molar mass. Some results are limits rather than exact numbers.

Consider `COc1ccc(Br)c(C(=O)NNc2nc(-c3cc4cc(Br)ccc4oc3=O)cs2)c1`, for which the MIC (as a rule, the lowest concentration that inhibits growth of the organism) in experiment [1] turned out to be 50 µg/mL (≈ 90.7 µM); in experiment [2] it was 12.5 µg/mL (≈ 22.7 µM); in experiment [3], 12.5 µg/mL (≈ 22.7 µM); in [4], 10 µg/mL (≈ 18.1 µM). Besides, the Activity in [5] stood at 50%.
For `COc1ccc(Br)c(C(=O)NNc2nc(-c3ccc(Cl)cc3)cs2)c1`, the MIC in experiment [6], in experiment [7] and in [3] was 50 µg/mL (≈ 114 µM) in each case. Besides, in [5], the Activity came to 43.75%.
On to `COc1ccc(-c2csc(NNC(=O)c3cc(OC)ccc3Br)n2)cc1`, for which the minimum inhibitory concentration (MIC) in [6] and in experiment [4] was 50 µg/mL (≈ 115 µM) in each case. Moreover, the Activity in experiment [5] came out at 25%.
Regarding `COc1ccc(Br)c(C(=O)NNc2nc(-c3ccc(O)c(C(N)=O)c3)cs2)c1`, the growth at 100 µM in experiment [8] is 55%; in experiment [13], 17%; in [14], 19%. Moreover, the MIC came out at 12.5 µg/mL (≈ 27 µM) in experiment [9]; 12.5 µg/mL (≈ 27 µM) in [1]; 12.5 µg/mL (≈ 27 µM) in experiment [2]; 60 µg/mL (≈ 130 µM) in experiment [7]; 12.5 µg/mL (≈ 27 µM) in experiment [3]; 12.5 µg/mL (≈ 27 µM) in experiment [4]. In experiment [5], the Activity was found to be 56.25%. Besides, the GI50 (usually the concentration giving 50% growth inhibition) stood at 22.6 µM in experiment [10], 27.9 µM in [11] and 29.8 µM in experiment [12]. For the same compound, the TGI – broadly, the concentration giving total growth inhibition – in experiment [10] is 57 µM; in experiment [11], 92.5 µM; in experiment [12] it was ≥ 100 µM. In addition, the CC50 in experiment [10] (setting [17]), in [11] (setting [17]) and in experiment [12] (setting [17]) was ≥ 100 µM in each case.
Take `COc1ccc(Br)c(C(=O)NNc2nc(-c3ccc(O)c(O)c3)cs2)c1`: the growth at 100 µM came out at 111% in experiment [8], 101% in [13] and 86% in experiment [14]. In addition, the MIC in experiment [15] turned out to be 50 µg/mL (≈ 115 µM); in experiment [9] it was 12.5 µg/mL (≈ 28.7 µM); in [6], 6.25 µg/mL (≈ 14.3 µM); in [1], 50 µg/mL (≈ 115 µM); in experiment [7] it was 12.5 µg/mL (≈ 28.7 µM); in experiment [4], 50 µg/mL (≈ 115 µM). For the same compound, in [5], the Activity is recorded as 12.5%.
Regarding `COc1ccc(Br)c(C(=O)NNc2nc(-c3ccnc(Cl)c3)cs2)c1`, the results for the growth at 100 µM in experiment [8], in [13] and in [14] were 111%, 95% and 87%, respectively. For the same compound, the MIC in [9] turned out to be 50 µg/mL (≈ 114 µM); in experiment [2] it was 12.5 µg/mL (≈ 28.4 µM); in experiment [7] it was 50 µg/mL (≈ 114 µM); in experiment [3], 12.5 µg/mL (≈ 28.4 µM); in experiment [4], 12.5 µg/mL (≈ 28.4 µM). Moreover, in [5], the Activity was found to be 37.5%.
As to `COc1ccc(Br)c(C(=O)NNc2nc(-c3cc4ccccc4oc3=O)cs2)c1`, the minimal inhibitory concentration (MIC) in experiment [15] came to 50 µg/mL (≈ 106 µM); in experiment [1] it was 50 µg/mL (≈ 106 µM); in experiment [2] it was 12.5 µg/mL (≈ 26.5 µM). Further, the Activity in experiment [5] amounted to 37.5%.
Regarding `COc1ccc(Br)c(C(=O)NNc2nc(-c3ccccc3)cs2)c1`, the Activity in [5] came to 12.5%.
As for `O=C([O-])Cc1ccccc1Nc1c(Cl)cccc1Cl.[Na+]` [DICLOFENAC SODIUM], in experiment [16], the Activity was determined as 62.5%.
Consider `CCC(C)n1ncn(-c2ccc(N3CCN(c4ccc(OC[C@H]5CO[C@](Cn6cncn6)(c6ccc(Cl)cc6Cl)O5)cc4)CC3)cc2)c1=O` (stereo not given in full) [ITRACONAZOLE], for which the MIC in experiment [2], in experiment [7], in experiment [3] and in experiment [4] was < 16 µg/mL in each case.
